# Assay results: ChEMBL document CHEMBL5154683, “A 5-FU Precursor Designed to Evade Anabolic and Catabolic Drug Pathways and Activated by Pd Chemistry In Vitro and In Vivo” (J Med Chem, 2022)
# Key:
# [1] = Efflux ratio of apparent permeability across basolateral to apical side over apical to basolateral side in human Caco2 cells at 10 uM measured after 120 mins by LC-MS/MS analysis; type: ADME, cell-based; settings: Caco-2
# Method in brief: (§1)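 Caco-2 cells (P40-60) seeded at 1 × 10⁵ cells/cm² on Transwells, used on day 20; rinsed and equilibrated 40 min in HBSS pH 7.4. Compound at 10 μM in HBSS, 1% v/v DMSO, added apically (A–B) or basolaterally (B–A); 120 min at 37 °C, 5% CO₂. Lucifer yellow monitored monolayer integrity; LC-MS/MS with eight-point calibration; recovery from C₀ and both compartments.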
# [2] = Mean residence time in male Wistar Han rat at 1000 mg/kg, po administered as single dose measured upto 24 hrs; type: ADME, organism-based; settings: in vivo
# Method in brief: (§2)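 Single oral dose 1000 mg/kg in male and female rats, dosing volume 10 mL/kg (n = 6); animals observed 14 days with clinical checks, functional/neurobehavioral tests and body weight, necropsy on d15; exposure parameters from the toxicokinetic arm of this study.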
# [3] = Toxicity in female Wistar Han rat assessed as change in body weight at 1000 mg/kg, po administered as single dose measured over 14 days; type: organism-based; settings: in vivo, 336 h, time > 14 day
# Method in brief: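 Single oral dose of 1000 mg/kg at 10 mL/kg to male and female rats (n = 6), then 14 d observation. Morbidity and mortality checked twice daily. Clinical signs recorded predose, twice on dosing day, then daily. FOB on d1, d7 or d14. Body weight on d1, 2, 5, 8, 11 and 14. Gross necropsy on d15.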
# [4] = Metabolic stability in rat hepatocytes assessed as half life at 1 uM by LC-MS/MS analysis; type: ADME, cell-based, Hepatocyte
# Method in brief: (§3)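 Suspended hepatocytes (0.5 × 10⁶ cells/mL) in Williams E medium with 2 mM L-glutamine and 25 mM HEPES at 37 °C, compound added with 0.25% v/v DMSO after preincubation; aliquots quenched into methanol with internal standard at time points, centrifuged, supernatant analyzed by LC-MS/MS; two control compounds included.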
# [5] = AUC (0 to infinity) in male Wistar Han rat at 10 mg/kg, po administered as single dose measured upto 24 hrs; type: ADME, organism-based; parameters: time < 24 hrs, dose 10 mg/kg, route po; settings: in vivo
# Method in brief: (§4)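 Male jugular-vein-cannulated Wistar Han rats, 263–319 g, single dose. IV: 1 mg/kg as 2 mL/kg of 0.5 mg/mL in 5% DMSO/95% HPCD (20% w/v), not fasted. PO: 10 mg/kg as 5 mL/kg of 2 mg/mL suspension in 5% DMSO/95% tween 80/HPCD vehicle, fasted overnight. Serial cannula blood sampling 0.083/0.25–24 h (n = 3/route); parent quantified by QToF against calibration curve.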
# [6] = Tmax in male Wistar Han rat at 1000 mg/kg, po administered as single dose measured upto 24 hrs; type: ADME, organism-based; settings: in vivo; method in brief: as §2
# [7] = AUC (0 to t) in male Wistar Han rat at 10 mg/kg, po administered as single dose measured upto 24 hrs; type: ADME, organism-based; parameters: time < 24 hrs, dose 10 mg/kg, route po; settings: in vivo; method in brief: as §4
# [8] = Stability in human hepatocytes assessed as parent compound remaining at 10 uM measured after 60 mins by UPLC analysis; type: ADME, cell-based, Hepatocyte; settings: read-out: Stability
# Method in brief: (§5)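 Cryopreserved male Sprague–Dawley rat or male human hepatocytes (0.5 × 10⁶ cells/mL) in Leibovitz buffer with 10 μM compound, 37 °C, shaken 700 rpm, 60 min. Samples at 0 and 60 min quenched 1:1 with ice-cold acetonitrile; supernatant analyzed by UPLC–QToF MS (positive ion). Hepatocyte-only and buffer-only negatives; verapamil and 7-hydroxycoumarin as viability controls.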
# [9] = Cmax in female Wistar Han rat at 1000 mg/kg, po administered as single dose measured upto 24 hrs; type: ADME, organism-based; parameters: time < 24 hrs, dose 1000 mg/kg, route po; settings: in vivo; method in brief: as §2
# [10] = Prodrug conversion in rat liver S9 fraction assessed as DH5FU metabolite formation at 1.6 mM incubated for 1 hr in presence of NADPH by 19F-NMR based analysis; type: ADME, subcellular; settings: s9, 1 h, 1600 µM
# Method in brief: (§6)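 Compound added as 150 mM stock in DMSO-d₆, preincubated 5 min at 37 °C with enzyme mixture, then NADPH added (1 mM) and incubated 1 h at 37 °C, 600 rpm; controls without NADPH and without enzymes. Stopped with EtOAc, dried under N₂, redissolved in DMSO-d₆, DH5FU detected by ¹⁹F NMR vs authentic sample.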
# [11] = Plasma protein binding in human assessed as compound recovery at 5 uM; type: ADME, cell-free; settings: read-out: Drug recovery
# Method in brief: (§7)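 Binding of compound at 5 μM measured in rat and human plasma, with compound recovery determined; n = 3.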
# [12] = Half life in male Wistar Han rat at 1 mg/kg, iv administered as single dose measured upto 24 hrs; type: ADME, organism-based; settings: in vivo; method in brief: as §4
# [13] = AUC (0 to infinity) in maleWistar Han rat at 1000 mg/kg, po administered as single dose measured upto 24 hrs; type: ADME, organism-based; parameters: time < 24 hrs, dose 1000 mg/kg, route po; settings: male, Wistar Han, in vivo; method in brief: as §2
# [14] = Apparent permeability across apical to basolateral side in human Caco-2 cells assessed as drug recovery at 10 uM measured after 120 mins by LC-MS/MS analysis; type: ADME, cell-based; settings: read-out: Drug recovery; method in brief: as §1
# [15] = Tmax in male Wistar Han rat at 10 mg/kg, po administered as single dose measured upto 24 hrs; type: ADME, organism-based; settings: in vivo; method in brief: as §4
# [16] = AUC (0 to t) in female Wistar Han rat at 1000 mg/kg, po administered as single dose measured upto 24 hrs; type: ADME, organism-based; parameters: dose 1000 mg/kg, time < 24 hrs, route po; settings: in vivo; method in brief: as §2
# [17] = AUC (0 to t) in male Wistar Han rat at 1000 mg/kg, po administered as single dose measured upto 24 hrs; type: ADME, organism-based; parameters: dose 1000 mg/kg, time < 24 hrs, route po; settings: in vivo; method in brief: as §2
# [18] = Metabolic stability in human hepatocytes assessed as half life at 1 uM by LC-MS/MS analysis; type: ADME, cell-based, Hepatocyte; method in brief: as §3
# [19] = Stability in Sprague-Dawley rat hepatocytes assessed as parent compound remaining at 10 uM measured after 60 mins by UPLC analysis; type: ADME, cell-based, Hepatocyte; settings: read-out: Stability; method in brief: as §5
# [20] = Prodrug conversion in human liver S9 fraction assessed as DH5FU metabolite formation at 1.6 mM incubated for 1 hr in presence of NADPH by 19F-NMR based analysis; type: ADME, subcellular; settings: s9, 1 h, 1600 µM; method in brief: as §6
# [21] = Plasma protein binding in rat assessed as compound recovery at 5 uM; type: ADME, cell-free; settings: read-out: Drug recovery; method in brief: as §7
# [22] = Metabolic stability in rat hepatocytes assessed as intrinsic clearance at 1 uM measured per 10^6 cells by LC-MS/MS analysis; type: ADME, cell-based, Hepatocyte; settings: read-out: CLH; method in brief: as §3
# [23] = Metabolic stability in rat hepatocytes assessed as intrinsic clearance at 3 uM measured per 10^6 cells by LC-MS/MS analysis; type: ADME, cell-based, Hepatocyte; settings: read-out: CLH; method in brief: as §3
# [24] = Apparent permeability across basolateral to apical side in human Caco-2 cells assessed as drug recovery at 10 uM measured after 120 mins by LC-MS/MS analysis; type: ADME, cell-based; settings: read-out: Drug recovery; method in brief: as §1
# [25] = Drug metabolism in PBS buffer assessed as dealkylation of parent compound causing metabolite formation at 100 uM in presence of palladium resin; type: ADME
# Method in brief: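 Prodrug (100 μM in PBS, pH 7.4) shaken at 1200 rpm, 37 °C with 1 mg/mL Pd resins (30 μm). Sampled at 10, 20, 40 min, 1, 3, 6, 24 and 48 h; analyzed by reverse-phase UPLC (C18, 60 °C, UV 254 nm), products identified by retention time against authentic standards.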
# [26] = Apparent permeability across apical to basolateral side in human Caco-2 cells at 10 uM measured after 120 mins by LC-MS/MS analysis; type: ADME, cell-based; method in brief: as §1
smiles,measurement,setting,value
C#CCOc1ncc(F)c(OCC#C)n1,"efflux ratio at 2 h, 10 µM",[1],1.38
same,MRT,[2],9.7 h
same,Activity,[3],Non-Toxic
same,half-life at 1 µM,[4],1.52 h
same,AUC(0-inf),[5],6.19 µg·h/mL
same,Tmax,[6],1 h
same,AUC(0-t) at 24 h,[7],6.08 µg·h/mL
same,"remaining at 1 h, 10 µM",[8],> 99%
same,Cmax,[9],83.6 µg/mL
same,Drug metabolism,[10],Metabolite_Notdetected
same,recovery at 5 µM,[11],95.7%
same,half-life,[12],0.497 h
same,AUC(0-inf),[13],2610 µg·h/mL
same,"recovery at 2 h, 10 µM",[14],79.2%
same,Tmax,[15],0.25 h
same,AUC(0-t) at 24 h,[16],1210 µg·h/mL
same,AUC(0-t) at 24 h,[17],1590 µg·h/mL
same,half-life at 1 µM,[18],5.37 h
same,"remaining at 1 h, 10 µM",[19],95%
same,Drug metabolism,[20],Metabolite_Notdetected
same,recovery at 5 µM,[21],94.8%
same,hepatocyte CLint at 1 µM,[22],15.3 µL/min/1e6 cells
same,hepatocyte CLint at 3 µM,[23],3.31 µL/min/1e6 cells
same,"recovery at 2 h, 10 µM",[24],73.9%
same,Drug metabolism,[25],Metabolite_Detected
same,"Papp A→B at 2 h, 10 µM",[26],28.1 ×10⁻⁶ cm/s
